Assay results of several laboratories.
Each line is one published result; the experiments were not run side by side. pEC50, pIC50, pKd, pKi: −log10 of the molar value.
ESR1: Estrogen receptor (ESR1, Homo sapiens, UniProt P03372)
ADRA2C: Alpha-2C adrenergic receptor (ADRA2C, Homo sapiens, UniProt P18825)
M-phase phosphoprotein 8 chromodomain: M-phase phosphoprotein 8, chromodomain (Homo sapiens, UniProt Q99549)

| Structure (SMILES) | target | test | quantity | result |
| --- | --- | --- | --- | --- |
| Clc1ccc(-c2ccc(Cl)cc2Cl)cc1 | ESR1 | reporter gene, agonist, luciferase | pEC50 | 4.57 |
| C[C@H](N)Cn1ncc2ccc3c(c21)CCCO3 | ADRA2C | ligand displacement, radioligand | pKi | 4.61 |
| CCN(CCCC[C@H](NC(=O)[C@H](CC(C)C)NC(=O)[C@H](C)NC(=O)[C@H](Cc1cccnc1)NC(=O)c1cccnc1)C(=O)N[C@@H](CO)C(N)=O)C(C)C | M-phase phosphoprotein 8 chromodomain | cell-free assay, TR-FRET | pIC50 | 5.74 |
| O=c1c2ccccc2[se]n1-c1ccccc1 | Leucine-rich repeat serine/threonine-protein kinase 2 (LRRK2, Homo sapiens, UniProt Q5S007, G2019S) | enzyme activity, inhibitor, radiometric | pIC50 | 5.73 |
| N[C@@H](Cc1ccc(O)cc1)C(=O)O | Iodotyrosine deiodinase (Haliscomenobacter hydrossis, UniProt F4KU78) | binding, fluorescence | pKd | < 2.92 |
| CCCC[C@@H](NC(=O)[C@@H](N)Cc1c(C)cc(O)cc1C)C(=O)NCC(=O)N[C@@H](Cc1ccc(F)cc1)C(=O)N(C)CCC[C@@]1(c2ccc(F)cc2)OCc2cc(C#N)ccc21 | ADRA2C | ligand displacement, radioligand | pKi | 6.55 |
| CCN(CCCC[C@H](NC(=O)[C@H](CC(C)C)NC(=O)[C@H](C)NC(=O)[C@H](Cc1ccccc1)NC(=O)c1ccc(N(C)C)cc1)C(=O)N[C@@H](CO)C(N)=O)C(C)C | M-phase phosphoprotein 8 chromodomain | cell-free assay, TR-FRET | pIC50 | 6.42 |
| c1cc[c]([Sn]([c]2ccccc2)[c]2ccccc2)cc1 | Peroxisome proliferator-activated receptor gamma (Pparg, Mus musculus, UniProt P37238) | reporter gene, agonist, luciferase | pEC50 | 7.15 |
| Oc1ccc(-c2cccc(Cl)c2)cc1Cl | ESR1 | reporter gene, agonist, luciferase | pEC50 | 5.09 |
| O=C1C[C@@H](c2ccc(O)cc2)Oc2cc(O)ccc21 | ESR1 | reporter gene, agonist, luciferase | pEC50 | 6.17 |
| CCN(CCCC[C@H](NC(=O)[C@H](Cc1ccc(OC)c(OC)c1)NC(=O)[C@H](C)NC(=O)[C@H](Cc1ccccc1)NC(=O)c1cccnc1)C(=O)N[C@@H](CO)C(N)=O)C(C)C | M-phase phosphoprotein 8 chromodomain | cell-free assay, TR-FRET | pIC50 | 5.72 |
| CC[n+]1c(-c2ccccc2)c2cc(N)ccc2c2ccc(N)cc21 | AChE (Phlebotomus papatasi, UniProt M1F887) | enzyme activity, inhibitor | pIC50 | 4.85 |
| CCN(CCCC[C@H](NC(=O)[C@H](CC(C)C)NC(=O)[C@H](C)NC(=O)[C@H](Cc1ccccc1)NC(=O)c1ccc(Br)c(N)c1)C(=O)N[C@@H](CO)C(N)=O)C(C)C | M-phase phosphoprotein 8 chromodomain | cell-free assay, TR-FRET | pIC50 | 6.54 |
| Clc1ccc(Cl)c(-c2ccccc2Cl)c1 | ESR1 | reporter gene, agonist, luciferase | pEC50 | 5.05 |
